From ChEMBL document CHEMBL4400581, “First Example of Catalytic Synthesis of Difurazanohexahydrohexaazapyrenes and in Vitro Study of Their Antitumor Activity” (2019)

Experiments:
Format in all cases: functional
Jurkat = experiment: Cytotoxicity against human Jurkat cells by MTT assay
Method in brief: (§1)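 Cytotoxicity was measured by MTT assay across a range of concentrations in human tumour lines, with etoposide as the reference drug. Results are expressed as CC50.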

K562 = experiment: Cytotoxicity against human K562 cells by MTT assay; method in brief: as §1
U-937 = experiment: Cytotoxicity against human U937 cells by MTT assay; method in brief: as §1
HeLa = experiment: Cytotoxicity against human HeLa cells by MTT assay; method in brief: as §1

With C1CCC(N2CN3c4nonc4N4CN(C5CCCCC5)CN5c6nonc6N(C2)C3C45)CC1 (centres undefined) the Activity (Jurkat) was “Dose-dependent effect”, the CC50 (Jurkat) was 530 nM and the Activity (K562) was “Dose-dependent effect”. The CC50 (K562) was 590 nM, the Activity (U-937) was “Dose-dependent effect” and the CC50 (U-937) was 540 nM. The Activity (HeLa) was “Dose-dependent effect” and the CC50 (HeLa) was 1040 nM.
With C1CCCC(N2CN3c4nonc4N4CN(C5CCCCCC5)CN5c6nonc6N(C2)C3C45)CC1 (centres undefined) the Activity (Jurkat) was “Dose-dependent effect”, the CC50 (Jurkat) was 570 nM and the Activity (K562) was “Dose-dependent effect”. For the same compound, the CC50 (K562) was 690 nM, the Activity (U-937) was “Dose-dependent effect” and the CC50 (U-937) was 590 nM. For the same compound, the Activity (HeLa) was “Dose-dependent effect” and the CC50 (HeLa) was 1210 nM.
In the case of C1CCCC(N2CN3c4nonc4N4CN(C5CCCCCCC5)CN5c6nonc6N(C2)C3C45)CCC1 (centres undefined), the Activity (Jurkat) is reported as “Dose-dependent effect”, the CC50 (Jurkat) is reported as 620 nM and the Activity (K562) is reported as “Dose-dependent effect”. For the same compound, the CC50 (K562) was 740 nM, the Activity (U-937) was “Dose-dependent effect” and the CC50 (U-937) was 580 nM. The Activity (HeLa) was “Dose-dependent effect” and the CC50 (HeLa) was 1370 nM.
